Results on one compound are retold here after ChEMBL document CHEMBL4130608, “Isolation, Derivative Synthesis, and Structure-Activity Relationships of Antiparasitic Bromopyrrole Alkaloids from the Marine Sponge Tedania brasiliensis” (J Nat Prod, 2018).

Calls of active or inactive are those of the source. The calls are words filed in the database; no cut-off is given here.

The nature of data set [1]: Selectivity index, ratio of MDL50 for human HepG2 cells to IC50 for drug-sensitive blood stage Plasmodium falciparum 3D7. Format: toxicity. The conditions noted are these: HepG2 cells versus blood stage Plasmodium falciparum 3D7, read-out: Selectivity Index.
Data set [2] has as its system Leishmania infantum. In words: Antileishmanial activity against Leishmania infantum MHOM/BR/1972/LD promastigotes after 24 hrs by MTT assay. Format: functional, organism-based. The essentials: (§1)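 Promastigotes (L. amazonensis, L. infantum; 26 °C, M199 with 20% heat-inactivated FBS, hemin, adenine, L-glutamine, plus 5% human urine for L. infantum) or T. cruzi Y epimastigotes (LIT with hemin, 10% FCS, 28 °C). Exposed to a series of concentrations for 24 h. Viability read by MTT. EC50 from sigmoidal fit of concentration–response. Triplicates, repeated two or three times.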

In data set [3] the test system is HepG2. In words: Cytotoxicity against human HepG2 cells assessed as morphological changes at 10 uM by microscopic method. Format: cell-based. Conditions: hepg2, 10 µM. Put shortly:
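HepG2 cells treated at 10 μM for 24 h. Microscopic morphology compared with untreated cells.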

For data set [4], the system named is Trypanosoma cruzi. Kind of data set: Antitrypanosomal activity against Trypanosoma cruzi Y epimastigotes after 24 hrs by MTT assay. Type of data set: functional, organism-based. Put shortly: as §1
(Formazan colour is commonly taken as a measure of viable cells.)

The subject of data set [5] is Plasmodium falciparum. In words: Antiplasmodial activity against drug-sensitive blood stage Plasmodium falciparum 3D7 by SYBR green 1 staining based fluorescence assay. Type of data set: functional, organism-based. The essentials: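 Sorbitol-synchronized ring-stage 3D7 exposed to a range of concentrations (samples in 0.05% DMSO), in triplicate. Then lysed with Tris/EDTA/saponin/Triton buffer containing SYBR Green I (1:20000) for 30 min. IC50 from curve fitting against untreated growth.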

Data set [6] relates to Plasmodium falciparum. Kind of data set: Antiplasmodial activity against chloroquine/cycloguanil/pyrimethamine-resistant blood stage Plasmodium falciparum K1 by SYBR green 1 staining based fluorescence assay. Format: functional, organism-based. Put shortly:
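Freshly sorbitol-synchronized ring stages were exposed in triplicate to a concentration series, solubilized in 0.05% DMSO (v/v), alongside sample-free cultures. Cells were lysed for 30 min in 20 mM Tris pH 7.5, 5 mM EDTA, 0.008% saponin and 0.08% Triton X-100 with SYBR green I (1:20000). IC50 was obtained by curve fitting against untreated growth.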

The subject of data set [7] is Plasmodium falciparum. In words: Synergistic antiplasmodial activity against chloroquine/cycloguanil/pyrimethamine-resistant blood stage Plasmodium falciparum K1 in presence of artesunate. Format: functional. The essentials:
(§2)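 Each drug's stock was made in complete medium so that the final concentration approximates its IC50 after 3–4 twofold dilutions. Stocks were mixed v/v at ratios ranging from 0:5 to 5:0 and serially diluted two-fold to seven concentrations. FIC50 was computed for each drug and summed as ΣFIC50.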

The subject of data set [8] is Plasmodium falciparum. In words: Antiplasmodial activity against drug-sensitive blood stage Plasmodium falciparum 3D7 ring forms assessed as morphological changes at 10 times IC50 after 8 to 16 hrs by microscopic analysis. Format: functional, organism-based. The essentials: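 Morphology examined by microscopy at 0, 8, 16 and 32 h post-synchronization. Three independent experiments.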

The subject of data set [9] is Plasmodium falciparum. Kind of data set: Synergistic antiplasmodial activity against drug-sensitive blood stage Plasmodium falciparum 3D7 in presence of artesunate. Format: functional. Put shortly: as §2
For data set [10], the system named is Plasmodium falciparum. In words: Antiplasmodial activity against chloroquine/cycloguanil/pyrimethamine-resistant blood stage Plasmodium falciparum K1 assessed as morphological changes at 10 times IC50 after 8 to 16 hrs by microscopic analysis. Format: functional, organism-based. Put shortly: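 Highly synchronized blood-stage parasites were kept under continuous treatment, with a DMSO-treated control. Morphology was examined by microscopy at 0, 8, 16 and 32 h post-synchronization. Images are representative of three independent experiments.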

Data set [11] concerns Leishmania amazonensis. Kind of data set: Antileishmanial activity against Leishmania amazonensis MHOM/BR/1973/M2269 promastigotes after 24 hrs by MTT assay. The conditions noted are these: MHOM/BR/1973/M2269, 24 h. Format: functional, organism-based. The essentials:
as §1

Data set [12] can be described thus: Cytotoxicity against human HepG2 cells after 24 hrs by MTT assay. Type of data set: cell-based. The conditions noted are these: read-out: MDL50. Put shortly: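 HepG2 cells grown in RPMI-1640 with 10% FBS, seeded at 5 × 10^3 cells/well and allowed to adhere for 18 h. Exposed to 1,000–1 μg/mL for 24 h at 37 °C, 5% CO2. MTT (5 mg/mL stock) added for 3 h, formazan dissolved in DMSO, absorbance read at 570 and 630 nm. Viability expressed as % of untreated control after background subtraction.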

With `O=C(NCCCCNCCCNC(=O)c1cc(Br)c(Br)[nH]1)c1cc(Br)c(Br)[nH]1`, the selectivity ratio in [1] turned out to be 15. For the same compound, the EC50 in data set [2], in data set [4] and in data set [11] was more than 100 µM each time. For the same compound, in data set [3], the Activity entry is “Non-Toxic”. In addition, the figures for the IC50 in data set [5] and in data set [6] were 1 µM and 1.1 µM, respectively. Also, the “fractional inhibitory concentration index (FICI)” value in [7] and in data set [9] was 1 throughout. Further, the outcome in data set [8] and in data set [10] was Active. Moreover, the CC50 at 24 h in data set [12] came to 16 µM.

Usually EC50 stands for the midpoint of the concentration-response curve. The term IC50 denotes the midpoint of a concentration-inhibition curve. A higher IC50 goes with a need for much substance.
